ChEMBL document CHEMBL1914423, “New imidazo[2,1-b]thiazole derivatives: synthesis, in vitro anticancer evaluation, and in silico studies” (Eur J Med Chem, 2011)

Columns and labels:
Type in all cases: functional
NCI-H460 = test: Anticancer activity against human NCI-H460 cells assessed as cell growth at 10^-5 M after 48 hrs by SRB assay; details: NCI-H460, 48 h, read-out: Activity
SK-MEL-28 = test: Anticancer activity against human SK-MEL-28 cells assessed as cell growth at 10^-5 M after 48 hrs by SRB assay; details: SK-MEL-28, 48 h, read-out: Activity
ACHN = test: Anticancer activity against human ACHN cells assessed as cell growth at 10^-5 M after 48 hrs by SRB assay; details: read-out: Activity
Procedure, shortened: (§1)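 NCI-60 single-dose screen at one concentration. Cells grown in RPMI 1640 with 5% FBS and 2 mM L-glutamine, plated at 5000–40,000 cells/well, and pre-incubated 24 h at 37 °C in 5% CO2 before DMSO-dissolved drug was added. Cells fixed with TCA, SRB-stained, absorbance read at 515 nm. Percent growth calculated against time-zero and untreated control plates.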

NCI-H322M = test: Anticancer activity against human NCI-H322M cells assessed as cell growth at 10^-5 M after 48 hrs by SRB assay; details: read-out: Activity
MDA-MB-468 = test: Anticancer activity against human MDA-MB-468 cells assessed as cell growth at 10^-5 M after 48 hrs by SRB assay; details: MDA-MB-468, 48 h, read-out: Activity
OVCAR-3 = test: Anticancer activity against human OVCAR3 cells assessed as cell growth at 10^-5 M after 48 hrs by SRB assay; details: OVCAR-3, 48 h, read-out: Activity
NCI-H522 = test: Anticancer activity against human NCI-H522 cells assessed as cell growth at 10^-5 M after 48 hrs by SRB assay; details: NCI-H522, 48 h, read-out: Activity
HCT-116 = test: Anticancer activity against human HCT116 cells assessed as cell growth at 10^-5 M after 48 hrs by SRB assay; details: HCT-116, 48 h, read-out: Activity; procedure, shortened: as §1
NCI-H226 = test: Anticancer activity against human NCI-H226 cells assessed as cell growth at 10^-5 M after 48 hrs by SRB assay; details: NCI-H226, 48 h, read-out: Activity
SN12C = test: Anticancer activity against human SN12C cells assessed as cell growth at 10^-5 M after 48 hrs by SRB assay; details: read-out: Activity
T47D = test: Anticancer activity against human T47D cells assessed as cell growth at 10^-5 M after 48 hrs by SRB assay; details: read-out: Activity
Procedure, shortened: (§2)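 NCI-60 single-dose screen: cells in RPMI 1640 with 5% FBS and 2 mM L-glutamine, plated at 5000–40,000 cells/well by doubling time, and preincubated 24 h at 37 °C. Compound given at one concentration from DMSO stock. Cells TCA-fixed and SRB-stained, absorbance at 515 nm. Percent growth relative to time-zero and untreated controls; inhibition % = 100 − growth %.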

NCI-H23 = test: Anticancer activity against human NCI-H23 cells assessed as cell growth at 10^-5 M after 48 hrs by SRB assay; details: NCI-H23, 48 h, read-out: Activity
K562 = test: Anticancer activity against human K562 cells assessed as cell growth at 10^-5 M after 48 hrs by SRB assay; details: K562, 48 h, read-out: Activity; procedure, shortened: as §1
M14 = test: Anticancer activity against human M14 cells assessed as cell growth at 10^-5 M after 48 hrs by SRB assay; details: M14, 48 h, read-out: Activity; procedure, shortened: as §1
MCF7 = test: Anticancer activity against human MCF7 cells assessed as cell growth at 10^-5 M after 48 hrs by SRB assay; details: MCF7, 48 h, read-out: Activity; procedure, shortened: as §1
MDA-MB-231 = test: Anticancer activity against human MDA-MB-231 cells assessed as cell growth at 10^-5 M after 48 hrs by SRB assay; details: MDA-MB-231, 48 h, read-out: Activity; procedure, shortened: as §1
KM12 = test: Anticancer activity against human KM12 cells assessed as cell growth at 10^-5 M after 48 hrs by SRB assay; details: KM12, 48 h, read-out: Activity; procedure, shortened: as §1
MOLT-4 = test: Anticancer activity against human MOLT4 cells assessed as cell growth at 10^-5 M after 48 hrs by SRB assay; details: MOLT-4, 48 h, read-out: Activity
HCT-15 = test: Anticancer activity against human HCT15 cells assessed as cell growth at 10^-5 M after 48 hrs by SRB assay; details: HCT-15, 48 h, read-out: Activity; procedure, shortened: as §1
786-0 = test: Anticancer activity against human 786-0 cells assessed as cell growth at 10^-5 M after 48 hrs by SRB assay; details: 786-0, 48 h, read-out: Activity; procedure, shortened: as §1
SK-OV-3 = test: Anticancer activity against human SKOV3 cells assessed as cell growth at 10^-5 M after 48 hrs by SRB assay; details: SK-OV-3, 48 h, read-out: Activity
PC-3 = test: Anticancer activity against human PC3 cells assessed as cell growth at 10^-5 M after 48 hrs by SRB assay; details: PC-3, 48 h, read-out: Activity
U-251 = test: Anticancer activity against human U251 cells assessed as cell growth at 10^-5 M after 48 hrs by SRB assay; details: U-251, 48 h, read-out: Activity; procedure, shortened: as §2
UO-31 = test: Anticancer activity against human UO31 cells assessed as cell growth at 10^-5 M after 48 hrs by SRB assay; details: UO-31, 48 h, read-out: Activity; procedure, shortened: as §2
RPMI-8226 = test: Anticancer activity against human RPMI8226 cells assessed as cell growth at 10^-5 M after 48 hrs by SRB assay; details: RPMI-8226, 48 h, read-out: Activity
IGROV-1 = test: Anticancer activity against human IGROV1 cells assessed as cell growth at 10^-5 M after 48 hrs by SRB assay; details: IGROV-1, 48 h, read-out: Activity; procedure, shortened: as §1
SF-295 = test: Anticancer activity against human SF295 cells assessed as cell growth at 10^-5 M after 48 hrs by SRB assay; details: SF-295, 48 h, read-out: Activity
CCRF-CEM = test: Anticancer activity against human CCRF-CEM cells assessed as cell growth at 10^-5 M after 48 hrs by SRB assay; details: read-out: Activity; procedure, shortened: as §1
HOP-92 = test: Anticancer activity against human HOP92 cells assessed as cell growth at 10^-5 M after 48 hrs by SRB assay; details: HOP-92, 48 h, read-out: Activity; procedure, shortened: as §1
SK-MEL-5 = test: Anticancer activity against human SK-MEL-5 cells assessed as cell growth at 10^-5 M after 48 hrs by SRB assay; details: SK-MEL-5, 48 h, read-out: Activity
Malme-3M = test: Anticancer activity against human MALME-3M cells assessed as cell growth at 10^-5 M after 48 hrs by SRB assay; details: read-out: Activity; procedure, shortened: as §1
OVCAR-8 = test: Anticancer activity against human OVCAR8 cells assessed as cell growth at 10^-5 M after 48 hrs by SRB assay; details: OVCAR-8, 48 h, read-out: Activity

| Structure (SMILES) | growth at 10 µM (NCI-H460) [%] | growth at 10 µM (SK-MEL-28) [%] | growth at 10 µM (ACHN) [%] | growth at 10 µM (NCI-H322M) [%] | growth at 10 µM (MDA-MB-468) [%] | growth at 10 µM (OVCAR-3) [%] | growth at 10 µM (NCI-H522) [%] | growth at 10 µM (HCT-116) [%] | growth at 10 µM (NCI-H226) [%] | growth at 10 µM (SN12C) [%] | growth at 10 µM (T47D) [%] | growth at 10 µM (NCI-H23) [%] | growth at 10 µM (K562) [%] | growth at 10 µM (M14) [%] | growth at 10 µM (MCF7) [%] | growth at 10 µM (MDA-MB-231) [%] | growth at 10 µM (KM12) [%] | growth at 10 µM (MOLT-4) [%] | growth at 10 µM (HCT-15) [%] | growth at 10 µM (786-0) [%] | also measured |
| --- | --- | --- | --- | --- | --- | --- | --- | --- | --- | --- | --- | --- | --- | --- | --- | --- | --- | --- | --- | --- | --- |
| O=C(NCCNc1nccc(-c2c(-c3cccc(O)c3)nc3sccn23)n1)c1ccccc1O | 57 | 41.4 | 46.1 | 72.3 | 52 | 60.2 | 29 | 25.9 | 80.5 | 48 | 61.8 | 57.4 | 40.5 | 16.7 | 37 | 48.4 | 46.7 | 46.2 | 54.5 | 64.6 | growth at 10 µM (SK-OV-3): 60.5%; growth at 10 µM (PC-3): 51.1%; growth at 10 µM (U-251): 61.6%; growth at 10 µM (UO-31): 34.6%; growth at 10 µM (RPMI-8226): 11.6%; growth at 10 µM (IGROV-1): 31.6%; growth at 10 µM (SF-295): 46.4%; growth at 10 µM (CCRF-CEM): 18.9%; growth at 10 µM (HOP-92): 59.9%; growth at 10 µM (SK-MEL-5): 22.7%; growth at 10 µM (Malme-3M): 14.6%; growth at 10 µM (OVCAR-8): 41.3% |
| O=C(NCCNc1nccc(-c2c(-c3cccc(O)c3)nc3sccn23)n1)Nc1cccc(C(F)(F)F)c1 | 80.1 | 48.8 | 85.1 | 76.8 | -40.6 | 76.7 | -5.9 | 56.8 | 97 | 70.7 | 63.8 | 96.2 | 70.6 | -21.7 | 55.6 | 37.7 | 14.1 | 59.8 | 84.7 | 79.4 | growth at 10 µM (SK-OV-3): 85%; growth at 10 µM (PC-3): 26.7%; growth at 10 µM (U-251): 81.6%; growth at 10 µM (UO-31): 75.2%; growth at 10 µM (RPMI-8226): -4.81%; growth at 10 µM (IGROV-1): 65.6%; growth at 10 µM (SF-295): 75.5%; growth at 10 µM (CCRF-CEM): 23.1%; growth at 10 µM (HOP-92): 54.5%; growth at 10 µM (SK-MEL-5): 53.5%; growth at 10 µM (Malme-3M): 23.6%; growth at 10 µM (OVCAR-8): 41.1% |
| COc1cccc(-c2nc3sccn3c2-c2ccnc(NCCNC(=O)c3cc(N4CCOCC4)cc(C(F)(F)F)c3)n2)c1 | 95.6 | 88.2 | 80.1 | 96.6 | 98.1 | 96.3 | 69.5 | 75.6 | 104 | 89.3 | 86.3 | 110 | 90.1 | 65.3 | 84.9 | 80.4 | 83.2 | 60 | 88.5 | 74.4 | growth at 10 µM (SK-OV-3): 99.4%; growth at 10 µM (PC-3): 66.3%; growth at 10 µM (U-251): 100%; growth at 10 µM (UO-31): 60.2%; growth at 10 µM (RPMI-8226): 39.1%; growth at 10 µM (IGROV-1): 67.5%; growth at 10 µM (SF-295): 83.7%; growth at 10 µM (CCRF-CEM): 49.4%; growth at 10 µM (HOP-92): 59.1%; growth at 10 µM (SK-MEL-5): 66.2%; growth at 10 µM (Malme-3M): 80.8% |
| O=C(NCCNc1nccc(-c2c(-c3cccc(O)c3)nc3sccn23)n1)c1cccc(C(F)(F)F)c1 | 85.7 | 38.5 | 66 | 103 | 70.5 | 89.8 | 48.5 | 74.3 | 88.5 | 83.2 | 69.5 | 81 | 56.2 | 17.5 | 75.3 | 76.2 | 81 | 61.5 | 87.8 | 89.3 | growth at 10 µM (SK-OV-3): 84.2%; growth at 10 µM (PC-3): 67.3%; growth at 10 µM (U-251): 84.8%; growth at 10 µM (UO-31): 73.4%; growth at 10 µM (RPMI-8226): 44.2%; growth at 10 µM (IGROV-1): 62.1%; growth at 10 µM (SF-295): 69.6%; growth at 10 µM (CCRF-CEM): 37.5%; growth at 10 µM (HOP-92): 83.8%; growth at 10 µM (SK-MEL-5): 52.6%; growth at 10 µM (Malme-3M): 0.75% |
